Experimental findings from ChEMBL document CHEMBL1128358, “Synthesis of novel imidazobenzodiazepines as probes of the pharmacophore for "diazepam-insensitive" GABAA receptors” (J Med Chem, 1995) are described below.

Assay [1] addresses GABA-A receptor; anion channel. Nature of the assay: Binding affinity against Diazepam insensitive (DI) Gamma-aminobutyric acid A receptor. In kind it is protein-complex assay, Rattus norvegicus.
Assay [2] deals with GABA-A receptor; anion channel. Nature of the assay: Binding affinity against Diazepam sensitive (DS) Gamma-aminobutyric acid A receptor. Format: protein-complex assay, Rattus norvegicus. Put shortly: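 [3H]Ro15-4513 displacement (~2 nM final) on washed cerebellar membranes from adult male Sprague-Dawley rats, ~100 µg tissue, 0.2 M NaCl, 50 mM Tris citrate pH 7.8. DI binding has 10 µM diazepam added. DS binding is total minus DI. Nonspecific binding uses 10 µM Ro15-1788.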

Molecules are shown by their SMILES.

In turn, `O=C1C2C=Nc3ccccc3C2=NN1c1ccccc1` (configuration not stated) [CGS-8216] came in with a Ki in assay [1] of 46 nM. That is a double-digit nanomolar value. Still for that read-out and setting: under `COc1ccc(-n2nc3c4cc(Cl)ccc4[nH]cc-3c2=O)cc1` stands 1.9 nM. In assay [1], `CN1Cc2c(CO)ncn2-c2ccc(Cl)cc2C1=O` returned a Ki above 1000 nM. Also, the IC50 in assay [2] is above 1000 nM. In assay [1], `COc1cccc(-n2[nH]c3c(cnc4ccccc43)c2=O)c1` yielded a Ki of 26 nM.

In turn, `CCOC(=O)c1ncn2c1CN(C)C(=O)c1cc(OC)ccc1-2` displayed an inhibition constant (Ki) in assay [1] of 23.8 nM. In assay [2], this compound returned an IC50 of 2.47 nM. The compound `CN1Cc2c(CCl)ncn2-c2ccc(Cl)cc2C1=O` returned an inhibition constant Ki in assay [1] above 1000 nM. Besides, the half-inhibitory concentration (IC50) in assay [2] was above 500 nM. Consider `COCc1ncn2c1CN(C)C(=O)c1cc(Cl)ccc1-2`, for which the Ki in assay [1] is above 1000 nM. The compound also registered a concentration for half-maximal inhibition (IC50) in assay [2] of 514 nM. In the same order, the values of `CCCCC(=O)c1ncn2c1CN(C)C(=O)c1cc(Cl)ccc1-2` are above 1000 nM and above 500 nM. In the case of `CC(C)N(Cc1ncn2c1CN(C)C(=O)c1cc(Cl)ccc1-2)C(C)C`, the Ki in assay [1] is above 1000 nM. In addition, the IC50 in assay [2] was above 1000 nM. Take `COc1ccc2c(c1)ncc1c(=O)n(-c3ccccc3)[nH]c12`: in assay [1], the Ki amounted to 1.9 nM.

Take `CCOC(=O)c1ncn2c1CN(C)C(=O)c1cc(OCC)ccc1-2`: the inhibition constant Ki in assay [1] was 40.9 nM. In assay [2], this compound came in with a 50% inhibitory concentration (IC50) of 7.07 nM.

In assay [1], `COc1ccc(-n2nc3c4ccccc4[nH]cc-3c2=O)cc1` displayed an inhibitory constant (Ki) of 9.3 nM.

Regarding `CC(=O)c1ncn2c1CN(C)C(=O)c1cc(Cl)ccc1-2`, in assay [1], the Ki is above 1000 nM. In addition, the IC50 in assay [2] is above 1000 nM. In assay [1], `CCN(CC)Cc1ncn2c1CN(C)C(=O)c1cc(Cl)ccc1-2` returned a Ki above 1000 nM. This compound also displayed a half-inhibitory concentration (IC50) in assay [2] above 1000 nM. For `COc1ccc(-n2nc3c4ccc(OC)cc4[nH]cc-3c2=O)cc1`, in assay [1], the Ki is 10 nM. Same read-out and setting: to `COc1ccc2ncc3c(=O)n(-c4ccccc4)[nH]c3c2c1` belongs 47 nM. Regarding `CCc1ncn2c1CN(C)C(=O)c1cc(Cl)ccc1-2`, the Ki in assay [1] is above 1000 nM. Further, the half-inhibitory concentration (IC50) in assay [2] was above 500 nM. For `CCCCCc1ncn2c1CN(C)C(=O)c1cc(Cl)ccc1-2`, in that order: above 1000 nM and above 1000 nM. For `CCOCc1ncn2c1CN(C)C(=O)c1cc(Cl)ccc1-2`, in that order: above 1000 nM and above 500 nM. Turning to `O=c1c2cnc3ccc(Cl)cc3c2[nH]n1-c1ccccc1`, the affinity in assay [1] corresponds to a Ki of 5.1 nM. This lies in the single-digit nanomolar range.

The term Ki denotes a dissociation constant, usually derived from enzyme kinetics or from competition with a known ligand. Read a low Ki as a stronger hold on the target. As a reminder, the IC50 is the concentration at which inhibition is half-maximal. Low readings indicate greater potency, high ones weaker potency.
